This is an account of results in ChEMBL document CHEMBL5257161, “Mycobacterium tuberculosis CitA activity is modulated by cysteine oxidation and pyruvate binding” (RSC Med Chem, 2023).

A word on the IC50: it is the midpoint of a concentration-inhibition curve. Lower therefore signals higher potency.

This experiment addresses T1, Putative citrate synthase 2 (Mycobacterium tuberculosis, UniProt P9WPD3).
T1 sequence (P9WPD3 whole entry): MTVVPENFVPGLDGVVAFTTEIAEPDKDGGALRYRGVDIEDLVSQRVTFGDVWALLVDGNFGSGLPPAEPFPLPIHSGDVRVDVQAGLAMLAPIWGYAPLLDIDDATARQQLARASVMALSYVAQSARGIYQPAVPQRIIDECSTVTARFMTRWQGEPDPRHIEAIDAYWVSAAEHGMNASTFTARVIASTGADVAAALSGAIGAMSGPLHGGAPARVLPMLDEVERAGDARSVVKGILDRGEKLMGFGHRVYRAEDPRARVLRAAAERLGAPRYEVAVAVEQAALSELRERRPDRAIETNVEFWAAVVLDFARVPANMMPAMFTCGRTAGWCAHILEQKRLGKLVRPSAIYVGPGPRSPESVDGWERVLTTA
The experiment is described as follows: Inhibition of Mycobacterium tuberculosis CitA expressed in Escherichia coli cell by UV spectrophotometric based analysis. In short, it runs like this:
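Michael acceptor compounds were added directly to the DTNB/OAA/AcCoA reaction with 10 nM CitA in 50 mM Tris pH 8.0 at 25 °C, read at 412 nm. The screen used 20 μM compound. Dose–response data were fitted to the Hill equation for apparent IC50. A control measured how fast the compounds react with reaction components.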

For the compound `C=C1C(=O)OC2(C(=O)Nc3ccccc32)C1c1ccccc1` (configuration not stated), the IC50 was found to be 10.9 µM.

Compound `C=C1CC2(OC1=O)C(=O)Nc1ccc(I)cc12` (configuration not stated) displayed a concentration for half-maximal inhibition (IC50) of 6.6 µM.
